Legend:
[1] = organism: Homo sapiens; assay: Effective concentration to induce smooth muscle contraction in human fetal artery; type: functional; details: Muscle tissue
In short: (§1)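 Human fetal artery smooth muscle contraction; full dose–response curves for recombinant human C5a or each peptide in the same tissue preparation. EC50 is the concentration giving 50% of the maximal response, read relative to the C5a maximum. pD2 = −log EC50 (M), averaged per peptide ± SE. Log potency ratio pD2(C5a) − pD2(peptide) is computed within each experiment. Relative potency = antilog(−Δ) × 100.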

[2] = organism: Homo sapiens; assay: Tested for inhibition of binding of [125I]C5a to intact human polymorphonuclear cells (PMN) (n=3); type: functional
In short: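 Competition binding on freshly isolated intact human PMNs (0.25 × 10⁶) with 20 pM [¹²⁵I]C5a plus unlabeled C5a or peptide. Buffer is 50 mM HEPES, 1 mM CaCl₂, 5 mM MgCl₂, 0.5% BSA. Incubation 60 min at 4 °C, then filtration, ice-cold washes and gamma counting, triplicates. Nonspecific binding defined with 1 mM peptide or 100 nM C5a. Relative affinity = antilog[−(log IC50 C5a − log IC50 peptide)] × 100. The potency/binding ratio is EC50 divided by the binding IC50.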

[3] = organism: Homo sapiens; assay: Effective concentration to stimulate beta-glucuronidase release from human polymorphonuclear cells (PMN) (n=4); type: functional
In short: (§2)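 Human PMNs pretreated with cytochalasin B (5 μg/mL, 10 min, 37 °C), then 10⁶ cells stimulated for 60 min at 37 °C. β-Glucuronidase in the supernatant is assayed with 0.01 M p-nitrophenyl β-D-glucuronide (0.1 M acetate, pH 4, 18 h) in triplicate. Reaction stopped with glycine pH 10 and read at 415 nm. pD2 is taken from dose–response curves against the C5a EC50. Efficacy is given relative to C5a maximum (100%).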

[4] = organism: Homo sapiens; assay: Relative potency of peptide for human fetal artery was determined; type: functional; in short: as §1
[5] = organism: Homo sapiens; assay: Spasmogenic activity was measured by the ability to induce smooth muscle contraction in human fetal artery; type: functional, Muscle tissue; in short: as §1
[6] = organism: Homo sapiens; assay: Tested for the ability to stimulate beta-glucuronidase release from human polymorphonuclear cells (PMN) (n=4); type: functional; in short: as §2
[7] = organism: Homo sapiens; assay: Log potency ratio [pD2(C5a)-pD2(peptide)] was determined in human polymorphonuclear cells (PMN) (n=4); type: functional; in short: as §2
[8] = organism: Homo sapiens; assay: Relative potency of peptide to stimulate beta-glucuronidase release from human polymorphonuclear cells (PMN) (n=4); type: functional; in short: as §2
[9] = organism: Homo sapiens; assay: Maximum efficacy relative to C5a (100%) for human polymorphonuclear cells (PMN) was determined (n=4); type: functional; in short: as §2
[10] = organism: Homo sapiens; assay: Log potency ratio [pD2(C5a)-pD2(peptide)] was determined in human fetal artery; type: functional; in short: as §1
[11] = Selectivity of peptide was determined from antilog[pD2(fetal artery)-pD2 (PMN enzyme release)] (n=11); type: functional
In short: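 Selectivity = antilog[pD2(fetal artery) − pD2(PMN β-glucuronidase release)]. pD2 values come from full dose–response curves in each assay, each generated alongside C5a.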

[12] = organism: Homo sapiens; assay: Effective concentration to stimulate beta-glucuronidase release from human polymorphonuclear cells (PMN) (n=5); type: functional; in short: as §2

Compound	EC50 [1]	EC50 [3]	also measured
CSCC[C@H](NC(=O)[C@@H]1CCCN1C(=O)[C@H](CCCCN)NC(=O)[C@H](Cc1ccccc1)NC(=O)[C@H](CO)NC(=O)[C@H](Cc1ccc(O)cc1)NC(=O)CCCCCN)C(=O)N1CCC[C@H]1C(=O)N[C@@H](CC(C)C)C(=O)N[C@H](C)C(=O)N[C@@H](CCCN=C(N)N)C(=O)O	70 nM	3100 nM	IC50 [2]: 5500 nM
CSCC[C@H](NC(=O)[C@@H]1CCCN1C(=O)[C@H](CCCCN)NC(=O)[C@H](Cc1ccccc1)NC(=O)[C@H](CO)NC(=O)[C@H](Cc1ccc(O)cc1)NC(=O)CNC(=O)CNC(=O)CNC(=O)[C@H](CCCCN)NC(=O)CNC(=O)[C@H](CCCCN)NC(=O)CNC(=O)[C@@H](N)CCCCN)C(=O)N1CCC[C@H]1C(=O)N[C@@H](CC(C)C)C(=O)N[C@H](C)C(=O)N[C@@H](CCCN=C(N)N)C(=O)O [listing 1 of 2 here]			Potency [4]: 15%; pD2 [5]: 7.14; pD2 [6]: 5.71; Mean log concentration ratio [7]: 1.74; Potency [8]: 1.8%; C5a max [9]: 177%; Mean log concentration ratio [10]: 0.83; Selectivity [11]: 27
CSCC[C@H](NC(=O)[C@@H]1CCCN1C(=O)[C@H](CCCCN)NC(=O)[C@H](Cc1ccccc1)NC(=O)[C@H](CO)NC(=O)[C@H](Cc1ccc(O)cc1)NC(C)=O)C(=O)N1CCC[C@H]1C(=O)N[C@@H](CC(C)C)C(=O)N[C@H](C)C(=O)N[C@@H](CCCN=C(N)N)C(=O)O	100 nM	9300 nM	
CSCC[C@H](NC(=O)[C@@H]1CCCN1C(=O)[C@H](CCCCN)NC(=O)[C@H](Cc1ccccc1)NC(=O)[C@H](CO)NC(=O)[C@H](Cc1ccc(O)cc1)NC(=O)CCCCCNC(=O)[C@H](Cc1c[nH]c2ccccc12)NC(=O)[C@@H](N)CC(=O)O)C(=O)N1CCC[C@H]1C(=O)N[C@@H](CC(C)C)C(=O)N[C@H](C)C(=O)N[C@@H](CCCN=C(N)N)C(=O)O	200 nM	7200 nM	
CSCC[C@H](NC(=O)[C@@H]1CCCN1C(=O)[C@H](CCCCN)NC(=O)[C@H](Cc1ccccc1)NC(=O)[C@H](CO)NC(=O)[C@H](Cc1ccc(O)cc1)NC(=O)CCCCCNC(=O)[C@H](Cc1c[nH]c2ccccc12)NC(=O)[C@@H](N)CCCCN)C(=O)N1CCC[C@H]1C(=O)N[C@@H](CC(C)C)C(=O)N[C@H](C)C(=O)N[C@@H](CCCN=C(N)N)C(=O)O	100 nM		EC50 [12]: 2500 nM
CSCC[C@H](NC(=O)[C@@H]1CCCN1C(=O)[C@H](CCCCN)NC(=O)[C@H](Cc1ccccc1)NC(=O)[C@H](CO)NC(=O)[C@H](Cc1ccc(O)cc1)NC(=O)CNC(=O)CNC(=O)CNC(=O)[C@H](CCCCN)NC(=O)CNC(=O)[C@H](CCCCN)NC(=O)CNC(=O)[C@@H](N)CCCCN)C(=O)N1CCC[C@H]1C(=O)N[C@@H](CC(C)C)C(=O)N[C@H](C)C(=O)N[C@@H](CCCN=C(N)N)C(=O)O [listing 2 of 2 here]	70 nM	2000 nM	
CSCC[C@H](NC(=O)[C@@H]1CCCN1C(=O)[C@H](CCCCN)NC(=O)[C@H](Cc1ccccc1)NC(=O)[C@H](CO)NC(=O)[C@H](Cc1ccc(O)cc1)NC(=O)CCCCCNC(=O)[C@H](CCCCN)NC(=O)CNC(=O)[C@H](CCCCN)NC(=O)CNC(=O)[C@@H](N)CCCCN)C(=O)N1CCC[C@H]1C(=O)N[C@@H](CC(C)C)C(=O)N[C@H](C)C(=O)N[C@@H](CCCN=C(N)N)C(=O)O	100 nM	6700 nM	

Reference: ChEMBL document CHEMBL1129970, “Biologically active conformer of the effector region of human C5a and modulatory effects of N-terminal receptor binding determinants on activity” (J Med Chem, 1997)
